We go through two molecules from PMC5976445 (Journal of inorganic biochemistry, 2018).

Experiment [1] has as its target T1, CYP101D1 (Novosphingobium aromaticivorans, UniProt Q2GB12).
T1 sequence (Q2GB12 1-421): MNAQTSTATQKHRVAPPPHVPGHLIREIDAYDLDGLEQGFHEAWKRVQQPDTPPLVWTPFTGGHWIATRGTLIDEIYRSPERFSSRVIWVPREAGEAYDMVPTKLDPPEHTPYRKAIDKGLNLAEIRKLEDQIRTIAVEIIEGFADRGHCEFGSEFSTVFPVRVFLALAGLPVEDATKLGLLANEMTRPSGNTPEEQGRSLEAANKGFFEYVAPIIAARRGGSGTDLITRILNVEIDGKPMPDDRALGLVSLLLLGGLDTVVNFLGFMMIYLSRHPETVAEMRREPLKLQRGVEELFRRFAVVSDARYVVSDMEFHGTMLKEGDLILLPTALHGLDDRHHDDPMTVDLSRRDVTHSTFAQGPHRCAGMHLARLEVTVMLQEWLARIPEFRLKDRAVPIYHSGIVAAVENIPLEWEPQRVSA
The experiment in a line: isothermal titration calorimetry. The experiment is classed as binding. In short, it runs like this:
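CYP101D1, expressed His-tagged in E. coli BL21(DE3), Ni-IMAC purified, thrombin-cleaved and gel-filtered. ITC at 25°C in 50 mM potassium phosphate without reducing agents. Either 600 μM–1 mM test compound was titrated into 40–50 μM CYP101D1, or 2 mM redox partner into 50 μM CYP101D1 (±1 mM camphor). 18 × 2 μL injections, 150 s apart, 750 rpm. Corrected for dilution enthalpy. 3–5 runs.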

Experiment [2] addresses CYP101D1 (UniProt Q2GB12). Description: ITC. On the technique in general: Isothermal titration calorimetry measures the heat released or taken up as one component is titrated into another.
Experiment [3] addresses CYP101D1 (UniProt Q2GB12). Description: ITC. This is another data set of the same source.
In experiment [4] the target is CYP101D1 (UniProt Q2GB12). Description: ITC. The source holds these as a separate data set.
The target in experiment [5] is CYP101D1 (UniProt Q2GB12). Description: ITC. This is another data set of the same source.

Where two headings read alike, the source gives them in different places.

As a reminder, the Kd is the constant that tells how readily two partners part at equilibrium. High values mean weaker binding, low ones tighter binding. `CC1(C)[C@@H]2CC[C@@]1(C)C(=O)C2` [D-camphor] registered an equilibrium dissociation constant (Kd) on CYP101D1 [1] of 14.9 µM.
Take Arx (natural protein): the equilibrium dissociation constant (Kd) was found to be 43.3 µM with CYP101D1 [2], 94.8 µM with CYP101D1 [3], 97.7 µM with CYP101D1 [4] and 41.1 µM in the experiment with CYP101D1 [5]. Further, the dH was -18.2 kcal/mol with CYP101D1 [3] and -12.1 kcal/mol with CYP101D1 [5].
